Results reported in ChEMBL document CHEMBL4177742, “Synthesis and biological evaluation of 4β-(thiazol-2-yl)amino-4'-O-demethyl-4-deoxypodophyllotoxins as topoisomerase-II inhibitors” (Bioorg Med Chem Lett, 2018).
The source made the active and inactive calls. The calls are words filed in the database; no cut-off is given here.

Assays:
A549 [1] = test: Cytotoxicity against human A549 cells assessed as reduction in inhibition of cell growth incubated for 48 hrs by MTT assay; type: functional, cell-based; conditions: A549, 48 h
HepG2 = test: Cytotoxicity against human HepG2 cells assessed as reduction in inhibition of cell growth incubated for 48 hrs by MTT assay; type: functional, cell-based; conditions: HepG2, 48 h
HeLa = test: Cytotoxicity against human HeLa cells assessed as reduction in inhibition of cell growth incubated for 48 hrs by MTT assay; type: functional, cell-based
LoVo = test: Cytotoxicity against human LoVo cells assessed as reduction in inhibition of cell growth incubated for 48 hrs by MTT assay; type: functional, cell-based
WI-38 = test: Cytotoxicity against human WI38 cells assessed as reduction in inhibition of cell growth incubated for 48 hrs by MTT assay; type: cell-based; conditions: WI-38, 48 h
A549 [2] = test: Inhibition of topoisomerase 2alpha protein expression in human A549 cells at 1 to 10 uM incubated for 12 hrs by Western blotting; type: functional, cell-based
Outline: (§1)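 Topo-IIα and topo-IIβ expression was measured in A549 cells treated 12 h at 1, 5 and 10 μM, with etoposide (5 μM) as a reference treatment.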

A549 [3] = test: Inhibition of topoisomerase 2beta protein expression in human A549 cells at 1 to 10 uM incubated for 12 hrs by Western blotting; type: functional, cell-based; outline: as §1
[4] = molecular target: DNA topoisomerase 2-alpha (Homo sapiens) (UniProt P11388); test: Inhibition of topoisomerase 2alpha in human A549 cells assessed as reduction in enzyme-mediated super coliling activity by measuring induction of pBR322 DNA relaxation at 100 uM incubated for 12 hrs by ethidium bromide staining based agarose gel electrophoresis method; type: cell-based
Sequence of DNA topoisomerase 2-alpha (Homo sapiens) (P11388 whole entry): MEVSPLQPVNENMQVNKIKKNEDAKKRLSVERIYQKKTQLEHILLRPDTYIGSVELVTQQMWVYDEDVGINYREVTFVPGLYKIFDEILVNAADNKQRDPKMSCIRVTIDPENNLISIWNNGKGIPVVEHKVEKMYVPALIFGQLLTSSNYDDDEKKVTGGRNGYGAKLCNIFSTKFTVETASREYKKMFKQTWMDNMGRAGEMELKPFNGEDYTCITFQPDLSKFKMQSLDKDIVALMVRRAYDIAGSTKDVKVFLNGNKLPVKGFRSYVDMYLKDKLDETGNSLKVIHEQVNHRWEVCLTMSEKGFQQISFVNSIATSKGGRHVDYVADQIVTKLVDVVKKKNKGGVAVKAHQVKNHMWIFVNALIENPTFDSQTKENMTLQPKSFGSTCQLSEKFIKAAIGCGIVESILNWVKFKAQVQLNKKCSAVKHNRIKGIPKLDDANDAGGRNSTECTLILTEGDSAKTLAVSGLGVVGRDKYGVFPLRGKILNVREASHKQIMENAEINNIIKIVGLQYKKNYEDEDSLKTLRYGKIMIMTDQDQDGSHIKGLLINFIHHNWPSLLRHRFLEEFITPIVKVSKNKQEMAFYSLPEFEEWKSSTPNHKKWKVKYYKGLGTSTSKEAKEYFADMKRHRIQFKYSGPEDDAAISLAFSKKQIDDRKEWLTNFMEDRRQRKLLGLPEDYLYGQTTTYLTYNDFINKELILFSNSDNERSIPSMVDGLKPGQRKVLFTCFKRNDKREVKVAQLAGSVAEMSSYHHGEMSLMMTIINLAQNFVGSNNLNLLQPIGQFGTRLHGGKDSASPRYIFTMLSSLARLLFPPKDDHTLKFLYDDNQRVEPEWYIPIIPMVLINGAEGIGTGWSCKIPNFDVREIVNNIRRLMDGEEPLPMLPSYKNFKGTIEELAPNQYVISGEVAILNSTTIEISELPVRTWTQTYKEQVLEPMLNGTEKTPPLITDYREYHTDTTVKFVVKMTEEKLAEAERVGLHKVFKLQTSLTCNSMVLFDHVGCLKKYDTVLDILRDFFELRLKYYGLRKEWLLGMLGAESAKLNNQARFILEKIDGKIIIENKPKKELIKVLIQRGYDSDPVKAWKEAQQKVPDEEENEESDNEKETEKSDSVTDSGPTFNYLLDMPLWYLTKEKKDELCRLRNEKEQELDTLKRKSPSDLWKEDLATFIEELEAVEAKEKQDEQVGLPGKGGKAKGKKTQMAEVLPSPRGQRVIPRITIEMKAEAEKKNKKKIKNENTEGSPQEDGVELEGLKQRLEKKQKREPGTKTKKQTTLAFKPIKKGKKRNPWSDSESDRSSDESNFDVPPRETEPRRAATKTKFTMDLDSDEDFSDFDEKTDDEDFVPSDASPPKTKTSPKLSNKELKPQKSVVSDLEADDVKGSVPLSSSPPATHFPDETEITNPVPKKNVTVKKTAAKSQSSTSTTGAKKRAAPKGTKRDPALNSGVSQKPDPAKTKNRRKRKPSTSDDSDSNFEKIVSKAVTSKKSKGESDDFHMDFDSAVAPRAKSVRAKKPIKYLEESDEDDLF

A549 [5] = test: Induction of DNA double stranded breaks in human A549 cells assessed as increase in gamma-H2Ax level at 1 to 10 uM incubated for 12 hrs by Western blotting; type: functional, cell-based
Outline: (§2)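 A549 cells exposed for 12 h to 1, 5 or 10 μM alongside vehicle and etoposide (5 μM) as a reference. Lysates were probed by western blotting for phospho-H2AX (Ser-139, γH2AX), p73 and phospho-ATM.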

A549 [6] = test: Induction of DNA double stranded breaks in human A549 cells assessed as increase in gamma-H2Ax level at 1 to 5 uM incubated for 12 hrs by DAPI staining based immunofluorescence assay; type: functional, cell-based
Outline: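 A549 cells were treated 12 h with vehicle, 1 μM or 5 μM, then immunostained with anti-γH2AX antibody and counterstained with DAPI. Nuclear γH2AX foci were scored by immunofluorescence as a marker of DNA double-strand breaks.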

A549 [7] = test: Induction of DNA double stranded breaks in human A549 cells assessed as increase in p73 protein levels at 1 to 10 uM incubated for 12 hrs by Western blotting; type: functional, cell-based; outline: as §2
A549 [8] = test: Induction of DNA double stranded breaks in human A549 cells assessed as increase in ATM phosphorylation levels at 1 to 10 uM incubated for 12 hrs by Western blotting; type: functional, cell-based; outline: as §2
A549 [9] = test: Induction of cell cycle arrest in human A549 cells assessed as increase in cyclin B1 protein level at 1 to 10 uM incubated for 12 hrs by Western blotting; type: functional, cell-based
Outline: (§3)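 For G2/M regulators, A549 cells were exposed 12 h to 1, 5 or 10 μM and analysed by western blotting for cyclin B1 and cdc2(p34).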

A549 [10] = test: Induction of cell cycle arrest in human A549 cells assessed as increase in cdc2(p34) protein level at 1 to 10 uM incubated for 12 hrs by Western blotting; type: functional, cell-based; outline: as §3
A549 [11] = test: Induction of cell cycle arrest in human A549 cells assessed as increase in accumulation at G2/M phase at 1 to 5 uM incubated for 12 hrs by propidium iodide staining based FACS analysis
A549 [12] = test: Induction of cell cycle arrest in human A549 cells assessed as reduction in accumulation at G1 phase at 1 to 5 uM incubated for 12 hrs by propidium iodide staining based FACS analysis

SMILES: COc1cc([C@@H]2c3cc4c(cc3[C@@H](Nc3nc(CC(=O)NC5CCCCC5)cs3)[C@H]3COC(=O)[C@H]23)OCO4)cc(OC)c1O
- IC50 (A549 [1]): 9.4 µM
- IC50 (HepG2): 16.3 µM
- IC50 (HeLa): 10.7 µM
- IC50 (LoVo): 19.1 µM
- IC50 (WI-38): 77.8 µM

SMILES: COc1cc([C@@H]2c3cc4c(cc3[C@@H](O[C@@H]3O[C@@H]5CO[C@@H](C)O[C@H]5[C@H](O)[C@H]3O)[C@H]3COC(=O)[C@H]23)OCO4)cc(OC)c1O [ETOPOSIDE]
- IC50 (A549 [1]): 9.1 µM
- IC50 (HepG2): 9.2 µM
- IC50 (HeLa): 11.2 µM
- IC50 (LoVo): 18.7 µM
- IC50 (WI-38): 25.7 µM

SMILES: COc1cc([C@@H]2c3cc4c(cc3[C@@H](Nc3nc(CC(=O)N5CCN(C6CCCC6)CC5)cs3)[C@H]3COC(=O)[C@H]23)OCO4)cc(OC)c1O
- IC50 (A549 [1]): 1.3 µM
- IC50 (HepG2): 8.5 µM
- IC50 (HeLa): 4.4 µM
- IC50 (LoVo): 9.2 µM
- IC50 (WI-38): 66.7 µM
- inhibition (A549 [2]): Dose-dependent effect
- inhibition (A549 [3]): Dose-dependent effect
- inhibition [4]: Active
- Activity (A549 [5]): Dose-dependent effect
- Activity (A549 [6]): Active
- Activity (A549 [7]): Dose-dependent effect
- Activity (A549 [8]): Dose-dependent effect
- Activity (A549 [9]): Dose-dependent effect
- Activity (A549 [10]): Dose-dependent effect
- Activity (A549 [11]): Dose-dependent effect
- Activity (A549 [12]): Dose-dependent effect

SMILES: CCOC(=O)c1csc(N[C@@H]2c3cc4c(cc3[C@@H](c3cc(OC)c(O)c(OC)c3)[C@H]3C(=O)OC[C@@H]32)OCO4)n1
- IC50 (A549 [1]): 0.16 µM
- IC50 (HepG2): 0.13 µM
- IC50 (HeLa): 5.6 µM
- IC50 (LoVo): 5 µM
- IC50 (WI-38): 55.3 µM
- inhibition (A549 [2]): Dose-dependent effect
- inhibition (A549 [3]): Dose-dependent effect
- inhibition [4]: Active
- Activity (A549 [5]): Dose-dependent effect
- Activity (A549 [6]): Active
- Activity (A549 [7]): Dose-dependent effect
- Activity (A549 [8]): Dose-dependent effect
- Activity (A549 [9]): Dose-dependent effect
- Activity (A549 [10]): Dose-dependent effect
- Activity (A549 [11]): Dose-dependent effect
- Activity (A549 [12]): Dose-dependent effect

SMILES: COc1cc([C@@H]2c3cc4c(cc3[C@@H](Nc3nc(CC(=O)O)cs3)[C@H]3COC(=O)[C@H]23)OCO4)cc(OC)c1O
- IC50 (A549 [1]): 8.3 µM
- IC50 (HepG2): 9.3 µM
- IC50 (HeLa): 8.7 µM
- IC50 (LoVo): 10.3 µM
- IC50 (WI-38): 42.5 µM

SMILES: CCOC(=O)Cc1csc(N[C@@H]2c3cc4c(cc3[C@@H](c3cc(OC)c(O)c(OC)c3)[C@H]3C(=O)OC[C@@H]32)OCO4)n1
- IC50 (A549 [1]): 9.3 µM
- IC50 (HepG2): 0.12 µM
- IC50 (HeLa): 12.5 µM
- IC50 (LoVo): 7 µM
- IC50 (WI-38): 44.4 µM

SMILES: COc1cc([C@@H]2c3cc4c(cc3[C@@H](Nc3nc(CC(=O)N5CCOCC5)cs3)[C@H]3COC(=O)[C@H]23)OCO4)cc(OC)c1O
- IC50 (A549 [1]): 18.7 µM
- IC50 (HepG2): 15.1 µM
- IC50 (HeLa): 14.8 µM
- IC50 (LoVo): 37.2 µM
- IC50 (WI-38): 33.5 µM

SMILES: COc1cc([C@@H]2c3cc4c(cc3[C@@H](Nc3nc(CC(=O)NC5CCCC5)cs3)[C@H]3COC(=O)[C@H]23)OCO4)cc(OC)c1O
- IC50 (A549 [1]): 9.1 µM
- IC50 (HepG2): 19.1 µM
- IC50 (HeLa): 14.1 µM
- IC50 (LoVo): 21 µM
- IC50 (WI-38): 29 µM

SMILES: COc1cc([C@@H]2c3cc4c(cc3[C@@H](Nc3nc(CC(=O)NC5CC5)cs3)[C@H]3COC(=O)[C@H]23)OCO4)cc(OC)c1O
- IC50 (A549 [1]): 11.1 µM
- IC50 (HepG2): 10.2 µM
- IC50 (HeLa): 17.2 µM
- IC50 (LoVo): 19.1 µM
- IC50 (WI-38): 56 µM

SMILES: COc1cc([C@@H]2c3cc4c(cc3[C@@H](Nc3nc(CC(=O)N5CCN(C)CC5)cs3)[C@H]3COC(=O)[C@H]23)OCO4)cc(OC)c1O
- IC50 (A549 [1]): 22.3 µM
- IC50 (HepG2): 18.7 µM
- IC50 (HeLa): 16.5 µM
- IC50 (LoVo): 27.4 µM
- IC50 (WI-38): 28.1 µM
